Bioassay records as filed in PubChem.
This is a sample that favours compounds with a hit; in the whole collection about 1.9% have one here.
NR2E3 ag-1: activates human NR2E3 receptor | CHO-S Gal4-NCOR/VP16-NR2E3 two-hybrid, luciferase | AID 602229 | inhibition of corepressor binding, % at 3.98 µM | 0.35% of 360,000 active;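 active = inhibition above the mean of all tested compounds plus 3 SD, cut at about 70% in these data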;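 also: 0% = DMSO with NR2E3 transfected cells and 100% = cells lacking NR2E3 construct; higher means lower luciferase signal from less NR2E3 corepressor binding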
PG9 Ab binder: small molecules binding HIV-1 gp120 antibody PG9. TR-FRET gp120-PG9 antibody binding. inhibition, % at 6.7 µM. 0.43% of 360,000 active. AID 624416; in the data active = inhibition above about 8.5%
NR2E3 ag-2: NR2E3 (human) agonism. Q9Y5X4. GST-NR2E3/biotin-RetCOR TR-FRET, 1536-well. inhibition of corepressor binding, % at 4.78 µM. 0.12% of 320,000 active. AID 2300;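 active = percent inhibition above the cutoff of mean plus 3 SD of all tested compounds, set per screening campaign, cut at about 20% in these data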;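 also: 0% = DMSO wells and 100% = biotin wells as full block of FRET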
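Format: 1536-well format; test system: GST-NR2E3 and biotin-RetCOR proteins; read-out basis: percent inhibition of TR-FRET ratio; timing: 5 h incubation at 4 °C; detection: time-resolved FRET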
Rev-erbA mod: Rev-erb alpha (human) modulation; activity, % at 10 µM; P20393; Rev-erbα–FITC-DNA binding, fluorescence polarization, 90 min; 0.79% of 370,000 active;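 active = activity above about 14%, limit read from the data; passing the limit was not always enough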;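 also: 0% = DMSO wells with 35 nM protein and 100% = DMSO wells with 750 nM protein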
Target sequence (P20393 whole entry, looked up): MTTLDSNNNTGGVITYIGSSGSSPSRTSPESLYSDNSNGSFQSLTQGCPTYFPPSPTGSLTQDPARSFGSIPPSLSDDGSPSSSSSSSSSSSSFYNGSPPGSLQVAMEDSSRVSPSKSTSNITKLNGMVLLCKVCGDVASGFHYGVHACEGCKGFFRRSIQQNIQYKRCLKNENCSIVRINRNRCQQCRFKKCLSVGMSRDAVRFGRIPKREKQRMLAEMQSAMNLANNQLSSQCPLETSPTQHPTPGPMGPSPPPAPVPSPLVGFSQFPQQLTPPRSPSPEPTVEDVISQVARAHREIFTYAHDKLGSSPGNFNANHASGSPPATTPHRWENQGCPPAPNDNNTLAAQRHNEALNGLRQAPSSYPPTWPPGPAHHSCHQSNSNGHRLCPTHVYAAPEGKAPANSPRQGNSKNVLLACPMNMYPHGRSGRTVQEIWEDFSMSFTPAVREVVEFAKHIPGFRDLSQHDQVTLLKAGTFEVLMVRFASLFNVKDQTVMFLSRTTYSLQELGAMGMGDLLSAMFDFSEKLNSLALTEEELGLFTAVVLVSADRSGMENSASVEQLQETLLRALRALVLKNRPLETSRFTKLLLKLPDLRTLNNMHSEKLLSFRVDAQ
SKN-1 block: C. elegans SKN-1 inhibition. C. elegans VP596 Pgst-4::GFP/RFP ratio, acrylamide-induced, 24 h. inhibition, % at 21.8 µM. 0.49% of 360,000 active. AID 624304;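 active = interference check ratio from 0.5 to 1.5 plus GFP to RFP signal ratio inhibition reaching or exceeding a fixed threshold, cut at about 30% in these data, passing the limit was not always enough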
MT1-MMP act inh: inhibitors of human MT1-MMP activation | P50281 | HT1080 RFP-PRO-GFP cells, GFP/RFP ratio fluorescence, overnight; percent of plate control window, DMSO zero | GFP/RFP ratio change, % at 20 µM | 0.061% of 360,000 active | AID 651647;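 active = GFP/RFP ratio change of at least 30% with cell ATP level not reduced by more than half and red fluorescence within 50% of control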
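Assay system – RFP-PRO-GFP reporter HT1080 cells · Compound dosing – single dose of 20 µM compound, 1% DMSO final · Incubation – overnight compound exposure at 37 °C · Measure – GFP/RFP fluorescence ratio · Benchmarks – DMSO wells and RFP-L50D-GFP cells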
Rev-erbA confirm: Rev-erb alpha (human) modulation, hit confirmation | shares compounds with Rev-erbA mod | Rev-erb alpha FITC-DNA binding, fluorescence polarization, 90 min | activation, % at 25 µM | 61% of 3,000 active | AID 1259319;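 active = activation at or above a set limit, or at least 3 SD above the negative control mean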;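 also: 0% = 35 nM protein with DMSO and 100% = 750 nM protein high control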
RORg counter: affects RORgamma DNA binding in a Rev-erb alpha counter-screen; shares compounds with Rev-erbA mod; purified RORgamma protein-FITC-DNA binding, fluorescence polarization; IC50, µM; 8% of 910 active; AID 1259320;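 active = Compounds whose fitted half-maximal concentration for disrupting protein-DNA binding is below 10 micromolar; the record names Rev-erb in its text, so the target is in doubt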
The depositor's hits bear a star; nt = no result given.

SMILES | NR2E3 ag-1 | PG9 Ab binder | NR2E3 ag-2 | Rev-erbA mod | SKN-1 block | MT1-MMP act inh | Rev-erbA confirm | others
Cc1coc(NC(=O)CSc2nc(-c3ccc(Cl)cc3)cc(C(F)(F)F)c2C#N)n1 | -14 | 0 | -2 | 78* | -12 | -18 | 66* | RORg counter=>40
CCCCCn1c(SCC(=O)c2ccccc2)nc2cc(C(=O)NCC3CCCO3)ccc2c1=O (stereo unspecified) | -15 | -1 | nt | 69* | -2 | -2 | 25*
CN(CC(=O)Nc1ccc(Cl)cc1)S(=O)(=O)c1ccc2c(c1)n(C)c(=O)c(=O)n2C | -25 | 0 | 0 | 63* | 20 | 3 | 43* | RORg counter=>40
COc1cccc(NC(=O)Cn2nnc(C(=O)Nc3ccccc3)c2N)c1 | -22 | -1 | -3 | 0 | 2 | 3 | nt
CC1CCN(c2ccc3nnc(CCC(=O)Nc4ccc(F)c(F)c4)n3n2)CC1 | -10 | -2 | -3 | 28* | -6 | 1 | 2
C=C(C)CSc1nc(N)c(C#N)c(-c2ccc(C)cc2)c1C#N | -30 | -2 | 6 | 24* | 11 | 13 | 18*
O=C(CCl)N1c2ccccc2Oc2ccc3ccccc3c21 | -52 | -3 | nt | 15* | 80 | -44 | 10
COc1ccccc1CNc1nc2cc(-c3sccc3C)sc2c(=O)n1C | -89 | 1 | nt | 29* | -16 | -4 | 20*
O=c1cc(CCl)[nH]c2nc3ccccc3n12 | 17 | -2 | 1 | -4 | -1 | -2 | nt
COc1ccc(-c2noc(-c3ccc4c(c3)OCO4)n2)cc1 | -64 | 0 | 0 | 35* | 5 | 4 | 13
C[C@@H]1C[C@H]2[C@@H](C)C(=O)N3[C@H](c4ccccc4)[C@H](C)C[C@H]3[C@@H](C)C(=O)N2[C@@H]1c1ccccc1 | nt | nt | nt | -2 | nt | nt | nt
O=C(O)CN1C(=O)/C(=C\c2cn(CC(=O)N3CCOCC3)c3ccccc23)SC1=S | 15 | -17 | -10 | 39* | -15 | -129 | 39* | RORg counter=>40
CC1(C)CC2CC(C)(CN2C(=O)c2cc(-c3ccccc3)on2)C1 (stereo unspecified) | -43 | -1 | 1 | 29* | -4 | -2 | -3
COC(=O)C1CSC(C)(C)C(=O)N1 (stereo unspecified) | 15 | 1 | 1 | 3 | 15 | 2 | nt
NS(=O)(=O)c1ccc(CCNc2ccn3nc(-c4cccc(C(F)(F)F)c4)cc3n2)cc1 | -12 | -1 | nt | 28* | 15 | 4 | 9
CCN1C(=O)CSC1=NC12CC3CC(CC(C3)C1)C2 | -12 | 0 | 2 | 49* | 4 | -9 | 58* | RORg counter=>40
CC(C)CN1CN2CCc3ccccc3C2CS1(=O)=O (stereo unspecified) | nt | nt | nt | -3 | nt | nt | nt
Cc1ccc(Nc2nc3ccccc3n3nnnc23)cc1 | -81 | 5 | 1 | -1 | 4 | -3 | nt
Cc1nc2ccccc2c2oc(C(=O)NCc3ccccn3)cc12 | -15 | 1 | 3 | -6 | 12 | -1 | nt
O=C(OC1CC2CCC(C1)[N+]21CCCC1)C(O)(c1ccccc1)c1ccccc1 (stereo unspecified) | nt | nt | nt | -5 | nt | nt | nt
COC(=O)c1ccc(C2C(C(=O)c3cc4ccccc4o3)=C(O)C(=O)N2CCN2CCOCC2)cc1 (stereo unspecified) | -9 | 0 | 2 | 0 | 1 | -1 | nt
CC1(C)CC(=O)C2=C(C1)NC(SCC(=O)Nc1ccccc1)=C(C#N)C2c1ccco1 (stereo unspecified) | -16 | 1 | 6 | -3 | 0 | -10 | nt
COc1ccc(-c2sc3cc4c(cc3c2-c2ccc3c(c2)OCCO3)OCO4)cc1 | -26 | 0 | nt | 18* | -5 | 8 | 2
COC(=O)Cn1c(C)c(/C=C/c2cc[n+](C)cc2)c2ccccc21 | -15 | -10 | nt | 154* | -12 | -186 | 114* | RORg counter=>40
Cc1ccc(S(=O)(=O)NC(=O)C2(C)CCN2C(=O)Cc2ccc(-c3ccccc3)cc2)cc1 (stereo unspecified) | -34 | -1 | nt | 3 | -2 | 8 | nt
SMILES | NR2E3 ag-1 | PG9 Ab binder | NR2E3 ag-2 | Rev-erbA mod | SKN-1 block | MT1-MMP act inh | Rev-erbA confirm | others
Cc1nc2ccc(C(=O)NC(C)(C)C)cn2c1N(C)C(=O)CCc1ccccc1 | 5 | 0 | nt | -6 | 25 | 3 | nt
O=C(COC(=O)c1ccc2ccccc2c1O)Nc1ccccc1 | -12 | 1 | nt | 59* | -8 | 3 | 28*
COc1ccc(CN2CCN(CCc3ccccc3)C(CCO)C2)c(O)c1 (stereo unspecified) | 5 | 5 | -3 | 16* | 0 | 0 | -1
CS(=O)(=O)Nc1ccc(-c2ccc(/C=C3\SC(N)=NC3=O)o2)cc1 | -9 | -12 | -5 | 44* | -2 | -24 | 33* | RORg counter=>40
CCOc1ccc(NC(=O)CCSc2ccc(C)cc2)cc1 | -13 | 0 | 3 | 1 | -3 | -1 | nt
CCc1cc(=O)oc2c(C)c(OCC(=O)NCc3ccccn3)ccc12 | 12 | 0 | -1 | 30* | -9 | -5 | 23*
COc1ccc2nc(SCC(=O)Nc3ccc4sc(C)nc4c3)c(C#N)cc2c1 | -5 | 6 | -2 | 92* | -3 | -175 | 123* | RORg counter=>40
Cc1ccc(-n2c(SCC(=O)c3ccc(-c4ccccc4)cc3)nnc2-c2ccc(C(C)(C)C)cc2)cc1 | nt | nt | nt | 15 | nt | nt | nt
COC(=O)C1=C(C)N(Cc2ccccc2C(F)(F)F)C(=NCC2CC2)NC1CCc1ccccc1 (stereo unspecified) | nt | 0 | nt | 6 | nt | nt | nt
COc1ccc(S(=O)(=O)N2CCCCCC2)cc1C(=O)Nc1ccc(C)cn1 | -12 | 0 | 5 | 101* | 1 | 4 | 30* | RORg counter=0.79*
CCOC(=O)c1c(-c2ccsc2)csc1N | 2 | 1 | 3 | -4 | -1 | 2 | nt
Cc1ccc(S(=O)(=O)NCc2ccccc2)cc1C(=O)NC(C)c1ccc(S(N)(=O)=O)cc1 (stereo unspecified) | -16 | 2 | nt | -2 | -4 | -1 | nt
CC(C)[C@H](NS(=O)(=O)c1ccc(F)cc1F)C(=O)N1CCC[C@H]1C(=O)NCc1ccccc1 | nt | 1 | nt | 3 | nt | nt | nt
CC(C)CCCC(C)[C@H]1CCC2C3CC=C4C[C@@H](O)CC[C@]4(C)C3CC[C@@]21C (stereo partly specified) | nt | nt | nt | 2 | nt | nt | nt
COc1ccc(CN(C)C(=O)[C@@H](Cc2ccccc2)NC(=O)[C@H]2O[C@@H](n3ccc(N)nc3=O)[C@H](O)[C@@H]2O)cc1OC | nt | -1 | nt | -5 | nt | nt | nt
Cn1cccc1C(=O)N1CCN(S(=O)(=O)c2ccc(Br)s2)CC1 | nt | nt | nt | -4 | nt | nt | nt
